Compound activity: PubChem, several laboratories
STEP block: inhibitors of human striatal-enriched phosphatase STEP. P54829. recombinant STEP, OMFP fluorogenic substrate, fluorescence. inhibition, % at 20 µM. 360,000 compounds, 0.25% hits;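 active = inhibition at 20 µM, scaled per plate between control wells, above about 37%, limit read from the data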;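 also: 0% = DMSO with enzyme and substrate and 100% = substrate only without enzyme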
Target sequence (P54829 whole entry, looked up): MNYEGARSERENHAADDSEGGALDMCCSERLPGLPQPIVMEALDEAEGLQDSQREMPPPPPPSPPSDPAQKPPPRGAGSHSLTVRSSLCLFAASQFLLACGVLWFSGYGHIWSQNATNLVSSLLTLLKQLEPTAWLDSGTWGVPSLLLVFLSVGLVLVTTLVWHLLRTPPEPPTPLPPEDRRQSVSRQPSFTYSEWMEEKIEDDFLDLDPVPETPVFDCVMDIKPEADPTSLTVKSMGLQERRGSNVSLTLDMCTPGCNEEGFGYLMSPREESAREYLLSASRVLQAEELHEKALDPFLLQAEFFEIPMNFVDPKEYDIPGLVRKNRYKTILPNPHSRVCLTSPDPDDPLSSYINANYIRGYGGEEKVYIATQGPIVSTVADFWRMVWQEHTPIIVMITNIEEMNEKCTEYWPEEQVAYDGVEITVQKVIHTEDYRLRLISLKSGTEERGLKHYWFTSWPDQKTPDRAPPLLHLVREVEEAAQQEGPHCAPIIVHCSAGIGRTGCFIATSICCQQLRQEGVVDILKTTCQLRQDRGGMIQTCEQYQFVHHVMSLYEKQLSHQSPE
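Assay system: isolated STEP enzyme. Buffer or medium: pH 6.0 Bis-Tris with DTT and Tween 20. Also added: fluorogenic phosphatase substrate OMFP at 25 µM final. Dosing: 20 µM, 1% DMSO. Timing: 20 min reaction, room temperature, in the dark. Measured by: fluorescence intensity, excitation 480 nm, emission 540 nm. Evaluation: normalized % inhibition.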
Pemphigus Ab inh: blocks pemphigus antibody binding to human desmoglein-3. DSG3-coupled beads, scFv-anti-DSG3-GFP binding, flow cytometry; stronger effect = lower value. P32926. binding (percent of control), % at 10 µM. 310,000 compounds, 0.48% hits;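 active = binding more than 3 SD below its plate's average and above zero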
Scp1 inh: inhibitors of human Scp-1 phosphatase; 340,000 compounds, 0.88% hits; inhibition, % at 20 µM; Q9GZU7; Recombinant Scp1, phosphopeptide, malachite green phosphate absorbance;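 active = inhibition above about 50% at 20 µM, limit read from the data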;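 also: plate controls were DMSO wells with enzyme for no effect and wells lacking enzyme for full effect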
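Incubation: 45 min enzyme reaction at room temperature / System: truncated SCP-1 phosphatase (76-261aa) / Reagent: Phospho 17-mer peptide substrate / Buffer or medium: Acidic Tris acetate buffer with magnesium and detergent / Signal: absorbance at 630 nm / Doses: one concentration, 20 µM, with 1.0% DMSO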
SUMO1 PPI mod: SUMO1-SIM interaction modulation; inhibition, % at 20 µM; SUMO1 binding to a labelled peptide, TR-FRET, 1 h; AID 602429; 360,000 compounds, 0.33% hits; P63165; in the data active = inhibition above about 37%
LMPTP block: LMPTP (human) inhibition | P24666 | recombinant LMPTP-A, OMFP fluorogenic substrate, fluorescence intensity | inhibition, % at 20 µM | 360,000 compounds, 0.22% hits;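 active = compounds that cut the enzyme signal by at least half of the control window in the single-dose screen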;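 also: plate controls were DMSO wells with enzyme plus substrate for no effect and substrate without enzyme for full effect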
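Assay system: LMPTP-A enzyme. Input: 0.625 nM LMPTP-A final. Probe or stimulus: 400 µM OMFP. Compound dosing: single 20 µM dose. Schedule: 50 min dark incubation at room temperature. Detection: fluorescence intensity of OMFP turnover product. Read-out: percent inhibition versus substrate-only and uninhibited controls. Benchmarks: no-enzyme low control, uninhibited high control.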
Scp-1 conf: confirmation of human Scp-1 phosphatase inhibitors | recombinant SCP-1 catalytic domain, phosphate release, malachite green absorbance | 2,500 compounds, 61% hits | AID 540281 | inhibition, % at 20 µM | shares compounds with Scp1 inh;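 also: plate controls were DMSO with enzyme for no effect and buffer wells lacking enzyme for full effect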
MG interference: interferes with malachite green readout, flagging false Scp-1 hits; shares compounds with Scp1 inh; Colorimetric interference counterscreen, malachite green absorbance 630 nm; apparent inhibition (interference), % at 20 µM; 2,500 tested, under 10 active; AID 540313;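 also: compounds added after enzyme reaction finished so only phosphate colour detection is probed; plate controls were DMSO wells with completed Scp-1 reaction for no effect and substrate wells lacking enzyme for full effect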
Scp-1 Tm shift: validation of human Scp-1 inhibitors by thermal shift binding | 1,500 compounds, 25% hits | Recombinant SCP1, Sypro Orange thermal shift Tm | thermal shift relative to vanadate control, % at 40 µM | shares compounds with Scp1 inh;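 active = substances whose mean melting-temperature shift, as a percentage of the reference inhibitor's shift, reaches about 5.3%, limit read from the data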;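 also: 0% = Tm of DMSO wells and 100% = Tm with sodium orthovanadate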
* = called active by the depositor. Only some compounds are listed: those with a hit (about 1.7% of all), similar ones and a draw of the others.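 The calls were made as follows, unless noted: active = inhibition of at least 30% at 20 µM; inactive = the rest.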

Fc1ccc(-c2csc(Nc3ccccn3)n2)cc1 was read as STEP block -2, Pemphigus Ab inh 97, Scp1 inh -1, SUMO1 PPI mod -2 and LMPTP block 2.
Screening Cc1ccnc(NS(=O)(=O)c2ccc(N3C(=O)c4ccccc4C3=O)cc2)n1 returned STEP block 0, Pemphigus Ab inh 97, Scp1 inh -3, SUMO1 PPI mod -18 and LMPTP block -1.
Screening COc1ccc(C(=O)Oc2ccc(/C=N/NC(=O)Cc3ccc([N+](=O)[O-])cc3)cc2)cc1 returned STEP block 10, Pemphigus Ab inh 92, Scp1 inh 91*, SUMO1 PPI mod 0, LMPTP block 13, Scp-1 conf -11 and MG interference -14.
Screening CCOC(=O)CC1(C)Oc2cc(Cl)ccc2N1S(=O)(=O)c1ccc(C)cc1 (stereo not given) returned SUMO1 PPI mod 2 and LMPTP block 2.
For C[C@@H]1CN([C@@H](C)CO)C(=O)c2cccc(NS(C)(=O)=O)c2O[C@H]1CN(C)CC1CCCCC1 the results were STEP block -1, Pemphigus Ab inh 101, Scp1 inh 0, SUMO1 PPI mod 0 and LMPTP block -1.
For COc1ccccc1CN1CCNC(=O)C1CC(=O)N(C)Cc1cnccn1 (stereo not given) the results were STEP block 3, Scp1 inh -5, SUMO1 PPI mod 5 and LMPTP block -1.
Screening COC(=O)c1ccn(CC(=O)NC2CCCCC2)n1 returned STEP block 4, Pemphigus Ab inh 102, Scp1 inh 66*, SUMO1 PPI mod 1, LMPTP block 1, Scp-1 conf 48*, MG interference -3 and Scp-1 Tm shift -3.
CCCCCC(=O)Nc1cccc(C2=NOC3(C2)C[C@@H](C(N)=O)N(C(=O)c2ccc(Cl)cc2)C3)c1 (stereo not given in full) was read as STEP block -1, Pemphigus Ab inh 97, Scp1 inh 66*, SUMO1 PPI mod 0, LMPTP block 0, Scp-1 conf -14 and MG interference -16.
Cc1ccc(S(=O)(=O)N(CCCO)CC(O)CON=C2c3ccccc3-c3ccccc32)cc1 (stereo not given) was read as STEP block 3, Pemphigus Ab inh 85, Scp1 inh 61*, SUMO1 PPI mod 6, LMPTP block 4, Scp-1 conf 16 and MG interference -10.
Screening COc1ccccc1C(=O)NC(=O)CSc1nnc(N)s1 returned STEP block 0, Pemphigus Ab inh 87, Scp1 inh 40, SUMO1 PPI mod 15 and LMPTP block 1.
`CCOc1ccc(/C=C2/SC(=S)N(CCC(=O)Nc3ccc(C(=O)O)cc3)C2=O)cc1` gave STEP block 47*, Pemphigus Ab inh 86, Scp1 inh 56*, SUMO1 PPI mod 61*, LMPTP block 64*, Scp-1 conf 78*, MG interference -9 and Scp-1 Tm shift 2.
For O=C(N/N=C/c1cccn1-c1cccc(C(=O)O)c1)Nc1ccccc1 the results were STEP block -1, Pemphigus Ab inh 97, Scp1 inh 64*, SUMO1 PPI mod 4, LMPTP block 1, Scp-1 conf 50*, MG interference -14 and Scp-1 Tm shift 7.0*.
`COc1ccc(NC(=O)c2cccc3c2C(=O)c2ccc(-c4ccc(F)cc4OCc4ccccc4)cc2S3(=O)=O)cc1` gave STEP block 4, Pemphigus Ab inh 98, Scp1 inh 2, SUMO1 PPI mod -1 and LMPTP block 3.
For O=C(NNC(=O)c1ccc2ccccc2c1)c1ccc(Cl)c(Cl)c1 the results were STEP block 1, Pemphigus Ab inh 111, Scp1 inh 64*, SUMO1 PPI mod 3, LMPTP block 15, Scp-1 conf 58*, MG interference -8 and Scp-1 Tm shift -23.
